Measurements published in publication PMC9157583 (Alzheimer's & Dementia : Translational Research & Clinical …, 2022).
Values joined by “and” are separate entries in the source; they are usually repeats but may differ in a detail not shown here. Equal entries are not always repeated. Where two headings read alike, the source gives them in different places.

Assays:
[1] = system: individuals with dementia with Lewy bodies; assay type: in vivo, human; details: bosutinib 100 mg once daily, 12 weeks
[2] = Pharmacokinetics: bosutinib concentration in plasma of DLB participants; assay type: in vivo, human; details: for Tmax / AUC / Cmax: human; for AUC: AUC0‐4, plasma
Src = Src (Homo sapiens, UniProt P12931); test: Phospho‐Src; assay type: in vivo; details: bosutinib 100 mg compared to placebo, 12 weeks
Summary of the method: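 Phospho-Src was assayed with a PathScan sandwich ELISA. CSF or plasma was added to wells coated with rabbit polyclonal antibody that captures Src phosphorylated at Tyr416. Samples came from DLB participants at baseline and after 12 weeks of oral test compound 100 mg daily or placebo. Within-group changes used a one-tailed paired Wilcoxon test; between-group changes used a one-tailed Welch-corrected unpaired t-test.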

[3] = system: dopamine metabolites DOPAC and HVA; test: Quantification of dopamine metabolites DOPAC and HVA; assay type: in vivo, human; details: bosutinib 100 mg compared to placebo, 12 weeks
Summary of the method: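 CSF DOPAC and HVA were derivatized with benzoyl chloride and quantified by UHPLC-MS/MS. CSF was obtained by lumbar puncture at baseline and week 12, 1–4 h after oral test compound 100 mg daily or placebo and ~2 h after the last levodopa dose. Values were given as mean ± SD, with one-sided tests at 5% type I error and 90% CI.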

alpha‐synuclein = test: Total alpha‐synuclein ELISA in CSF and plasma; assay type: in vivo, human; details: bosutinib 100 mg compared to placebo, 12 weeks
Summary of the method: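 Total alpha-synuclein in CSF and plasma was measured by solid-phase sandwich ELISA per the kit protocol, and the CSF/plasma ratio was calculated from the two levels. Samples were taken at baseline and week 12 from DLB participants given oral test compound 100 mg daily or placebo. Changes were compared within groups by one-tailed paired Wilcoxon test and between groups by one-tailed Welch t-test.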

alpha‐synuclein oligomer = test: Oligomeric alpha‐synuclein ELISA in CSF and plasma; assay type: in vivo, human; details: CSF or plasma, bosutinib vs placebo
Summary of the method: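 Oligomeric alpha-synuclein in CSF and plasma was quantified with a commercial quantitative ELISA kit per the manufacturer's protocol. Samples were drawn at baseline and week 12 from DLB participants on oral test compound 100 mg daily or matching placebo, 1–4 h after dosing and ~2 h after the last levodopa dose.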

[4] = system: Aβ40, Aβ42, total tau, p‐tau 181; test: Aβ40, Aβ42, total tau, and p‐tau 181 ELISA in CSF and plasma; assay type: in vivo, human; details: CSF or plasma, bosutinib vs placebo
Summary of the method: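 Plasma (10 mL blood) and lumbar-puncture CSF (~15 mL) were taken at baseline and at week 12 from DLB participants randomized 1:1 to oral test compound 100 mg daily or placebo. Sampling was 1–4 h post-dose, ~2 h after the last levodopa dose. Aβ40, Aβ42, total tau and p-tau181 were measured by Milliplex ELISA, with CSF and plasma run in parallel using the same reagents.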

[5] = system: individuals with dementia with Lewy bodies; test: Exploratory clinical assessments; assay type: in vivo, human; details: change 12 week‐ baseline, bosutinib 100 mg vs. placebo; interval in brackets
Abl/SRC = details: cited from earlier work
[6] = open label study, 12 months; cited from earlier work
[7] = cited from earlier work
[8] = for AUC / Cmax / Tmax: human, in vivo, po; for AUC: AUC0‐4, CSF
[9] = 100 mg, 12 weeks vs single dose
[10] = plasma, single oral dose 500 mg, normal individuals, n = 6
[11] = CSF, 100 mg, 12 weeks vs single dose
[12] = 100 mg, CSF, multiple oral doses 100 mg once daily, 12 weeks
[13] = 100 mg, CSF, single oral dose 100 mg
[14] = 200 mg, CSF, single oral dose 200 mg

Chain of Src (P12931 whole entry): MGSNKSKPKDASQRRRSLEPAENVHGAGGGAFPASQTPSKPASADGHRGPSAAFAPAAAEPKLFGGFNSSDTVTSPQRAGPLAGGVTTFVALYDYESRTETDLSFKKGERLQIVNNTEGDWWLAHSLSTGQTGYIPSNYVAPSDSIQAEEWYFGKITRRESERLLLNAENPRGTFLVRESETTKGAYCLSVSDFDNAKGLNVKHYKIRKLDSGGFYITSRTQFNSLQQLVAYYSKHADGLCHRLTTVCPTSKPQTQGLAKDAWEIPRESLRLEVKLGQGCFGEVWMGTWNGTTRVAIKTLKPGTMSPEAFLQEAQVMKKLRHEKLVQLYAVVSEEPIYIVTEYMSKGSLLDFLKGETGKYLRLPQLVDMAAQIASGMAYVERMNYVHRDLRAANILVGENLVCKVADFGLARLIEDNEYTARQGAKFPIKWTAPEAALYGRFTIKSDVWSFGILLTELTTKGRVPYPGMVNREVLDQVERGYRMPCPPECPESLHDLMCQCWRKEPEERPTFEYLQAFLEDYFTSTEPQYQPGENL

COc1cc(Nc2c(C#N)cnc3cc(OCCCN4CCN(C)CC4)c(OC)cc23)c(Cl)cc1Cl [Bosutinib, Bosutinib monohydrate]
Prolongation of QTc intervals [1]: no prolongation of QTc intervals
Serious adverse events (SAEs) [1]: no serious adverse events
Total dropped out ([1]; DLB, N = 13, number (%)): 0 (0%)
Adverse event: Dizziness, number of events (%) ([1]; N = 13): 1 (7.7%)
Adverse event: Falls, number of events (%) ([1]; N = 13): 3 (23.1%)
Adverse event: Flu, number of events (%) ([1]; N = 13): 0 (0%)
Adverse event: Impaction, number of events (%) ([1]; N = 13): 0 (0%)
Adverse event: Liver transaminases, number of events (%) ([1]; N = 13): 1 (7.7%)
Adverse event: Pain, number of events (%) ([1]; N = 13): 3 (23.1%)
Adverse event: Post‐lumbar puncture headache, number of events (%) ([1]; N = 13): 1 (7.7%)
Adverse event: Upper respiratory infection, number of events (%) ([1]; N = 13): 0 (0%)
Adverse event: Urinary incontinence, number of events (%) ([1]; N = 13): 1 (7.7%)
Adverse event: Urinary tract infection, number of events (%) ([1]; N = 13): 1 (7.7%)
Total number of adverse events (AEs) ([1]; N = 13, 9 in placebo, P = 0.68): 11
Increase of plasma exposure (AUC0‐4), multiple doses compared to a single dose [2, 9]: ~3 fold
Increase of plasma level (Cmax), multiple doses compared to a single dose [2, 9]: more than 2 fold
Tmax ([2]; oral, Tmax in the current study, between 0 and 4 hours, current study): 3 to 4 h
AUC ([2]; po, 100 mg, multiple oral doses 100 mg once daily, 12 weeks): 73.1 ng·h/mL and 0.138 µM·h
AUC ([2]; po, 100 mg, single oral dose 100 mg): 25 ng·h/mL and 0.0479 µM·h
Cmax ([2]; po, 100 mg, multiple oral doses 100 mg once daily, 12 weeks, n = 13): 29.9 ng/mL and 56.4 nM
Cmax ([2]; po, 100 mg, single oral dose 100 mg, n = 9): 13.5 ng/mL and 25.5 nM
Tmax ([2]; po, 100 mg, Tmax, multiple oral doses 100 mg once daily, 12 weeks): 4 h
Tmax ([2]; po, 100 mg, Tmax, single oral dose 100 mg, sampling 0 to 4 hours): 3 h
AUC ([2]; po, 200 mg, single oral dose 200 mg): 36.9 ng·h/mL and 0.0696 µM·h
Cmax ([2]; po, 200 mg, single oral dose 200 mg, n = 9): 19.6 ng/mL and 37 nM
CSF p‐Src (Src; CSF, Figure 2D): could not demonstrate differences
Plasma active Src phosphorylated at Tyr416 (Src; plasma, Figure 2C): significantly reduced
CSF DOPAC level ([3]; CSF, Figure 2E): no statistically significant difference
CSF HVA level ([3]; CSF, Figure 2F): no statistically significant difference
Plasma DOPAC level ([3]; plasma, Figure 2G): significantly reduced
Plasma HVA level ([3]; plasma, Figure 2H): significantly reduced
CSF alpha‐synuclein level (alpha‐synuclein; CSF, Figure 2I): significantly reduced
CSF:plasma of alpha‐synuclein (alpha‐synuclein; Figure 2K): reduced
Oligomeric alpha‐synuclein (alpha‐synuclein oligomer): no differences
Aβ40 [4]: no differences
Aβ42 [4]: no differences
Total tau [4]: no differences
p‐tau181 [4]: no differences
Alzheimer's Disease Assessment Scale–Cognitive subscale (ADAS‐Cog) [5]: −0.66 (−4.67, 3.33)
Clinician Assessment of Fluctuation (CAF) [5]: 1 (−2,3)
Irritability and Apathy Scale (IAS)‐_Participant_APATHY [5]: 0 (−3, 4)
Irritability and Apathy Scale (IAS)‐_Participant_IRRITABILITY [5]: 0 (−2, 3)
Irritability and Apathy Scale (IAS)‐_Partner_APATHY [5]: −1 (−4, 2)
Irritability and Apathy Scale (IAS)‐_Partner_IRRITABILITY [5]: 1 (−1, 4)
Montreal Cognitive Assessment (MoCA) [5]: 0 (−1, 2)
Neuropsychiatric Inventory (NPI) frequency x severity [5]: 0 (−8, 9)
Neuropsychiatric Inventory (NPI)_Caregiver Distress [5]: 2 (−1, 6)
Problem Behaviours Assessment (PBA) [5]: 1 (−14, 10)
Timed Up and Go [5]: 0 (−3, 2)
Unified Parkinson's Disease Rating Scale (Activities of Daily Living)‐Part II [5]: −1 (−3, 2)
Unified Parkinson's Disease Rating Scale (Motor)‐Part III [5]: 0 (−4, 4)
Unified Parkinson's Disease Rating Scale (SUM Part II+III) [5]: −1 (−6, 5)
Unified Parkinson's Disease Rating Scale (UPDRS‐Cognition)‐Part I [5]: 0 (−2, 1)
Unified Parkinson's Disease Rating Scale (total Part I+III) [5]: −2 (−7, 6)
IC50 (Abl/SRC): 1.2 nM
Repeatable Battery for the Assessment of Neuropsychological Status (RBANS) [6]: less decline
Tmax in previous studies ([7]; between 0 and 24 hours): around 6 hours
AUC0‐24 [7, 10]: 2190 ± 661 ng/h/mL
Tmax [7, 10]: 3.50 (2.00–6.00) hrs
Increase of CSF exposure (AUC0‐4), multiple doses compared to a single dose [8, 11]: 10 fold
Increase of CSF level (Cmax), multiple doses compared to a single dose [8, 11]: 9 fold
AUC ([8]; 100 mg, multiple oral doses 100 mg once daily, 12 weeks): 1.15 ng·h/mL and 0.00216 µM·h
AUC ([8]; 100 mg, single oral dose 100 mg): 0.14 ng·h/mL and 0.00026 µM·h
Cmax [8, 12]: 0.94 ± 0.32 nM
Cmax ([8]; 100 mg, CSF, multiple oral doses 100 mg once daily, 12 weeks, n = 13): 0.5 ± 0.17 ng/mL
Cmax [8, 13]: 0.11 ± 0.08 nM
Cmax ([8]; 100 mg, CSF, single oral dose 100 mg, n = 9): 0.06 ± 0.04 ng/mL
Tmax [8, 12]: 3 h
Tmax [8, 13]: 2 h
AUC ([8]; 200 mg, single oral dose 200 mg): 0.24 ng·h/mL and 0.00044 µM·h
Cmax [8, 14]: 0.25 ± 0.09 nM
Cmax ([8]; 200 mg, CSF, single oral dose 200 mg, n = 9): 0.13 ± 0.06 ng/mL
Tmax [8, 14]: 4 h
